Consider 15 compounds from ChEMBL document CHEMBL1154791, “Constituents of Polyalthia longifolia var. pendula” (J Nat Prod, 2009).

One test concerns MCF7. Nature of the test: Cytotoxicity against human MCF7 cells after 72 hrs by MTT assay. The test is classed as functional, cell-based. Summed up:
(§1)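 Cells grown in RPMI1640 with 10% FBS, penicillin and streptomycin; log-phase cells seeded per well (MCF-7 1.0 × 10^4; A549 4.5 × 10^3). After 24 h, exposed to various concentrations for 72 h.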
Background: Tetrazolium dyes change colour on reduction, which living cells bring about.

The test system of a further test is A549. Nature of the test: Cytotoxicity against human A549 cells after 72 hrs by MTT assay. The test is classed as functional, cell-based. Summed up: as §1

The structures appear in SMILES notation.

`CC1=CCC[C@@H]2[C@@](C)(CC/C(C=O)=C\C(=O)O)[C@H](C)CC[C@@]12C`: the half-maximal inhibitory concentration (IC50) – broadly, the concentration that inhibits the measured activity by half – with MCF7 (Homo sapiens, MCF7, 72 h, read-out: IC50) was 3.7 µM; in the test on A549 (Homo sapiens, A549, 72 h, read-out: IC50) it was 3.1 µM.

As for `CC1=CC(=O)C[C@@H]2[C@@](C)(CC/C(C)=C\C(=O)O)[C@H](C)CC[C@@]12C`, the IC50 result in the test on MCF7 (mcf7) and in the test on A549 (a549) was “Not Active” in each case.

As for `CC1=CCC[C@@H]2[C@@](C)(CC/C(=C\C(=O)O)CO)[C@H](C)C[C@H](O)[C@@]12C`, the IC50 entry with MCF7 (mcf7) and with A549 (a549) was “Not Active” throughout.

On to `C=C1CCC[C@@H]2[C@@](C)(CC/C(=C\C(=O)O)CO)[C@H](C)C[C@H](O)[C@@]12C`, for which the IC50 result in the test with MCF7 (mcf7) and with A549 (a549) was “Not Active” in each case.

As to `COc1cc2c(cc1OC)[C@@H]1Cc3ccc(O)c(O)c3C(=O)N1CC2`, the 50% inhibitory concentration (IC50) result in the test with MCF7 (mcf7) and in the test with A549 (a549) was “Not Active” throughout.

For the compound `COc1cc2c(cc1OC)[C@@H]1Cc3cc(O)cc(OC)c3C(=O)N1CC2`, the concentration for half-maximal inhibition (IC50) entry in the test on MCF7 (mcf7) and with A549 (a549) was “Not Active” in each case.

As for `C[C@@H]1CC[C@]2(C)[C@H](CCC[C@]23CO3)[C@@]1(C)CC/C(=C\C(=O)O)CO`, the IC50 result in the test with MCF7 (mcf7) and with A549 (a549) was “Not Active” in each case.

Take `COc1cc2c(cc1OC)[C@@H]1Cc3ccc(O)c(OC)c3C(=O)N1CC2`: the IC50 entry with MCF7 (mcf7) and in the test with A549 (a549) was “Not Active” throughout.

Take `COc1cc2c(cc1O)[C@@H]1Cc3cc(O)c(OC)cc3C(=O)N1CC2`: the half-maximal inhibitory concentration (IC50) result in the test on MCF7 (mcf7) and with A549 (a549) was “Not Active” each time.

Regarding `COc1cc2c(cc1OC)[C@@H]1Cc3cc(O)c(OC)c(OC)c3C(=O)N1CC2`, the concentration for half-maximal inhibition (IC50) entry in the test on MCF7 (mcf7) and with A549 (a549) was “Not Active” throughout.

Turning to `COc1cc2c(cc1O)[C@@H]1Cc3cc(OC)c(O)c(OC)c3C(=O)N1CC2`, the IC50 entry with MCF7 (mcf7) and with A549 (a549) was “Not Active” each time.

For the compound `CCCCC/C=C\C/C=C\CCCCCCCC(=O)OCC(O)CO` (stereo not given), the IC50 entry with MCF7 (mcf7) and in the test with A549 (a549) was “Not Active” in each case.

Regarding `COc1cc2c(cc1OC)[C@@H]1Cc3ccc(OC)c(OC)c3C(=O)N1CC2`, the IC50 result with MCF7 (mcf7) and in the test on A549 (a549) was “Not Active” throughout.

As to `COc1c(O)cc2c(c1OC)-c1nccc(C)c1C2=O` [DARIENINE], the IC50 result with MCF7 (mcf7) and in the test on A549 (a549) was “Not Active” throughout.

With `COc1cc(/C=C/C(=O)NCCc2ccc(O)c(O)c2)ccc1O` [N-TRANS-FERULOYLDOPAMINE], the IC50 entry in the test on MCF7 (mcf7) and in the test on A549 (a549) was “Not Active” each time.
